Laboratory results as given in ChEMBL document CHEMBL1153032, “Benzhydrylquinazolinediones: novel cytosolic phospholipase A2alpha inhibitors with improved physicochemical properties” (Bioorg Med Chem, 2009).
≈ marks a conversion by molar mass, not a printed value.

How the values were obtained:
MC9 [1] = experiment: Inhibition of PGF2alpha production in arachidonic acid-stimulated mouse MC9 cells at 5 uM treated 15 mins before arachidonic acid challenge measured after 4 mins; format: functional
MC9 [2] = experiment: Inhibition of PGF2alpha production in DNP-BSA-stimulated mouse MC9 cells at 5 uM treated 15 mins before DNP-BSA challenge measured after 4 mins; format: functional
MC9 [3] = experiment: Inhibition of LTB4 production in DNP-BSA-stimulated mouse MC9 cells at 5 uM treated 15 mins before DNP-BSA challenge measured after 4 mins; format: functional
[4] = Lipophilicity, log D at pH 7.4; format: physicochemical; details: buffer
[5] = Inhibition of cytosolic phospholipase A2alpha by GLU micelle assay
[6] = Aqueous solubility after 18 hrs at pH 7.4; format: physicochemical
In short: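 Compound taken as 8 mg/mL DMSO stock; 13 µL added to 1.0 mL pH 7.4 buffer, mixed, left to settle 18 h at room temperature. Mixture filtered (0.2 µm), filtrate concentration read by UV plate reader. Solubility derived against a single-point standard.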

[7] = Permeability in buffer of pH 7.4 by PAMPA; format: ADME; details: read-out: permeability
In short: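 PAMPA: 5 mg/mL DMSO stock diluted 200-fold in pH 7.4 universal buffer (25 µg/mL) and placed in donor wells. Filter membrane coated with phosphatidylcholine in dodecane (20 mg/mL); acceptor holds pH 7.4 buffer. Sandwich left 18 h at rt. Donor, acceptor and reference concentrations read by UV. Effective permeability (Pe) calculated; triplicate runs averaged. Verapamil and theophylline run as QC standards.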

Blood = experiment: Inhibition of TXB2 production in calcium ionophore A-23187-stimulated Sprague-Dawley rat whole blood after 10 mins; format: functional, tissue-based

Cc1c(CCOc2ccc(C(=O)O)cc2)c2cc(Cl)ccc2n1C(c1ccccc1)c1ccccc1
inhibition at 5 µM (MC9 [1]): -8%
inhibition at 5 µM (MC9 [2]): 81%
inhibition at 5 µM (MC9 [3]): 96%
logD [4]: 6.1
IC50 [5]: 3 µM

Cc1cccc(C)c1CS(=O)(=O)NCCc1c(CCCc2ccc(C(=O)O)cc2)c2cc(Cl)ccc2n1C(c1ccccc1)c1ccccc1
IC50 [5]: 0.014 µM

O=C(O)c1ccc(OCCCCCCCn2c(=O)n(C(c3ccccc3)c3ccccc3)c(=O)c3ccccc32)cc1
IC50 [5]: 71 µM

CSc1ccc2c(=O)n(C(c3ccccc3)c3ccccc3)c(=O)n(C/C=C/COc3ccc(C(=O)O)cc3)c2c1
solubility at 18 h [6]: 26 µg/mL (≈ 46 µM)
logD [4]: 3.2
IC50 [5]: 2 µM
Papp [7]: 4.5 ×10⁻⁶ cm/s

O=C(O)c1ccc(OCCCCCCn2c(=O)n(C(c3ccccc3)c3ccccc3)c(=O)c3ccccc32)cc1
IC50 [5]: 47 µM

O=C(O)c1ccc(OC/C=C/Cn2c(=O)n(C(c3ccccc3)c3ccccc3)c(=O)c3ccc(Sc4ccccc4)cc32)cc1
logD [4]: 4.8
IC50 [5]: 2.1 µM

O=C(O)c1ccc(OC/C=C/Cn2c(=O)n(C(c3ccccc3)c3ccccc3)c(=O)c3ccc(N4CCOCC4)cc32)cc1
solubility at 18 h [6]: 48 µg/mL (≈ 79.5 µM)
logD [4]: 2.5
IC50 [5]: 2.2 µM
Papp [7]: 1 ×10⁻⁶ cm/s

O=C(O)c1cccc(OC/C=C/Cn2c(=O)n(C(c3ccccc3)c3ccccc3)c(=O)c3ccc(Cl)cc32)c1
IC50 [5]: 100 µM

O=C(O)c1ccc(OC/C=C/Cn2c(=O)n(C(c3ccccc3)c3ccccc3)c(=O)c3cc(Cl)ccc32)cc1
IC50 [5]: 10 µM

O=C(O)c1ccc(OCCCCn2c(=O)n(C(c3ccccc3)c3ccccc3)c(=O)c3ccc(Cl)cc32)cc1
IC50 [5]: 2.5 µM

O=C(O)COc1ccc(Cn2c(=O)n(C(c3ccccc3)c3ccccc3)c(=O)c3ccccc32)cc1
IC50 [5]: 360 µM

O=C(O)c1ccc(OCCCCCn2c(=O)n(C(c3ccccc3)c3ccccc3)c(=O)c3ccccc32)cc1
IC50 [5]: 30 µM

O=C(O)c1ccc(OC/C=C\Cn2c(=O)n(C(c3ccccc3)c3ccccc3)c(=O)c3cc(F)ccc32)cc1
IC50 [5]: 40 µM

Nc1ccc2c(=O)n(C(c3ccccc3)c3ccccc3)c(=O)n(C/C=C/COc3ccc(C(=O)O)cc3)c2c1
solubility at 18 h [6]: > 100 µg/mL
logD [4]: 1.7
IC50 [5]: 9 µM
Papp [7]: 0.4 ×10⁻⁶ cm/s

O=C(O)c1ccc(OC/C=C\Cn2c(=O)n(C(c3ccccc3)c3ccccc3)c(=O)c3ccccc32)cc1
IC50 [5]: 44 µM

O=C(O)c1ccc(Cn2c(=O)c3cc(Cl)ccc3n(C(c3ccccc3)c3ccccc3)c2=O)cc1
IC50 [5]: 90 µM

O=C(O)c1ccc(OC/C=C/Cn2c(=O)n(C(c3ccccc3)c3ccccc3)c(=O)c3ccc(-n4cncn4)cc32)cc1
inhibition at 5 µM (MC9 [1]): -28%
inhibition at 5 µM (MC9 [2]): 102%
solubility at 18 h [6]: > 100 µg/mL
inhibition at 5 µM (MC9 [3]): 100%
logD [4]: 1.4
IC50 (Blood): 11 µM
IC50 [5]: 1.1 µM
Papp [7]: 1.6 ×10⁻⁶ cm/s

O=C(O)c1ccc(OC/C=C/Cn2c(=O)n(C(c3ccccc3)c3ccccc3)c(=O)c3ccc(N4CCSCC4)cc32)cc1
logD [4]: 3.6
IC50 [5]: 2.4 µM

COc1ccc2c(=O)n(C(c3ccccc3)c3ccccc3)c(=O)n(C/C=C/COc3ccc(C(=O)O)cc3)c2c1
inhibition at 5 µM (MC9 [1]): -98%
inhibition at 5 µM (MC9 [2]): 74%
solubility at 18 h [6]: 40 µg/mL (≈ 72.9 µM)
inhibition at 5 µM (MC9 [3]): 99%
logD [4]: 2.8
IC50 (Blood): 9 µM
IC50 [5]: 3 µM
Papp [7]: 1.8 ×10⁻⁶ cm/s

CS(=O)(=O)c1ccc2c(=O)n(C(c3ccccc3)c3ccccc3)c(=O)n(C/C=C/COc3ccc(C(=O)O)cc3)c2c1
solubility at 18 h [6]: > 100 µg/mL
logD [4]: 1.4
IC50 [5]: 15 µM
Papp [7]: 0.3 ×10⁻⁶ cm/s

O=C(O)Cc1coc(-c2ccc(Cn3c(=O)n(C(c4ccccc4)c4ccccc4)c(=O)c4ccccc43)cc2)n1
IC50 [5]: 140 µM

O=C(O)c1ccc(OC/C=C/Cn2c(=O)n(C(c3ccccc3)c3ccccc3)c(=O)c3ccc([N+](=O)[O-])cc32)cc1
inhibition at 5 µM (MC9 [1]): -12%
inhibition at 5 µM (MC9 [2]): 30%
solubility at 18 h [6]: 34 µg/mL (≈ 60.3 µM)
inhibition at 5 µM (MC9 [3]): 97%
logD [4]: 2.4
IC50 (Blood): 13 µM
IC50 [5]: 1 µM
Papp [7]: 2.6 ×10⁻⁶ cm/s

O=C(O)c1ccc(OCCn2c(=O)n(C(c3ccccc3)c3ccccc3)c(=O)c3ccc(Cl)cc32)cc1
IC50 [5]: 10 µM

O=C(O)c1ccc(OCCn2c(=O)c3ccccc3n(C(c3ccccc3)c3ccccc3)c2=O)cc1
IC50 [5]: 10 µM

O=C(O)c1ccc(OCCn2c(=O)c3ccccc3n(Cc3ccccc3)c2=O)cc1
IC50 [5]: > 100 µM

O=C(O)c1ccc(OC/C=C\Cn2c(=O)c3ccccc3n(C(c3ccccc3)c3ccccc3)c2=O)cc1
solubility at 18 h [6]: 37 µg/mL (≈ 71.4 µM)
IC50 [5]: 25 µM

O=C(O)Cc1ccc(Cn2c(=O)n(C(c3ccccc3)c3ccccc3)c(=O)c3ccccc32)cc1
IC50 [5]: 260 µM

O=C(O)c1ccc(OC/C=C/Cn2c(=O)n(C(c3ccccc3)c3ccccc3)c(=O)c3ccc(Oc4ccccc4)cc32)cc1
solubility at 18 h [6]: 15 µg/mL (≈ 24.6 µM)
logD [4]: 4.8
IC50 [5]: 1.6 µM

O=C(O)c1ccc(OC/C=C/Cn2c(=O)n(C(c3ccccc3)c3ccccc3)c(=O)c3cc(F)ccc32)cc1
IC50 [5]: 6 µM

O=C(O)c1ccc(OCCn2c(=O)c3ccc(Cl)cc3n(C(c3ccccc3)c3ccccc3)c2=O)cc1
inhibition at 5 µM (MC9 [1]): 0%
inhibition at 5 µM (MC9 [2]): 61%
inhibition at 5 µM (MC9 [3]): 93%
logD [4]: 3.3
IC50 [5]: 4 µM

COC(=O)C1CCN(c2ccc3c(=O)n(C(c4ccccc4)c4ccccc4)c(=O)n(C/C=C/COc4ccc(C(=O)O)cc4)c3c2)CC1
solubility at 18 h [6]: 30 µg/mL (≈ 45.5 µM)
logD [4]: 3.3
IC50 [5]: 1.8 µM
Papp [7]: 1 ×10⁻⁶ cm/s

O=C(O)c1ccc(OC/C=C\Cn2c(=O)n(C(c3ccccc3)c3ccccc3)c(=O)c3cc(Br)ccc32)cc1
IC50 [5]: 30 µM

O=C(O)c1ccc(OC/C=C/Cn2c(=O)n(C(c3ccccc3)c3ccccc3)c(=O)c3cc(Br)ccc32)cc1
IC50 [5]: 9 µM

O=C(O)c1ccc(OC/C=C/Cn2c(=O)n(C(c3ccccc3)c3ccccc3)c(=O)c3ccccc32)cc1
inhibition at 5 µM (MC9 [2]): 52%
inhibition at 5 µM (MC9 [3]): 97%
IC50 (Blood): 14 µM
IC50 [5]: 3 µM

O=C(O)c1ccc(OC/C=C\Cn2c(=O)c3ccc(Cl)cc3n(C(c3ccccc3)c3ccccc3)c2=O)cc1
solubility at 18 h [6]: 51 µg/mL (≈ 92.2 µM)
IC50 [5]: 60 µM

O=C(O)Cc1ccc(Cn2c(=O)c3cc(Br)ccc3n(C(c3ccccc3)c3ccccc3)c2=O)cc1
IC50 [5]: 12 µM

O=C(O)c1ccc(OC/C=C/Cn2c(=O)n(C(c3ccccc3)c3ccccc3)c(=O)c3ccc(F)cc32)cc1
inhibition at 5 µM (MC9 [1]): -27%
inhibition at 5 µM (MC9 [2]): 83%
inhibition at 5 µM (MC9 [3]): 99%
logD [4]: 2.9
IC50 (Blood): 6 µM
IC50 [5]: 1.4 µM

O=C(O)c1ccc(OC/C=C/Cn2c(=O)c3ccc(Cl)cc3n(C(c3ccccc3)c3ccccc3)c2=O)cc1
solubility at 18 h [6]: 28 µg/mL (≈ 50.6 µM)
IC50 [5]: 4.5 µM

O=C(O)c1ccc(OC/C=C/Cn2c(=O)c3ccccc3n(C(c3ccccc3)c3ccccc3)c2=O)cc1
inhibition at 5 µM (MC9 [1]): -15%
inhibition at 5 µM (MC9 [2]): 61%
solubility at 18 h [6]: 51 µg/mL (≈ 98.3 µM)
inhibition at 5 µM (MC9 [3]): 98%
IC50 (Blood): 12 µM
IC50 [5]: 2 µM

O=C(O)c1ccc(Cn2c(=O)c3ccc(Cl)cc3n(C(c3ccccc3)c3ccccc3)c2=O)cc1
IC50 [5]: 80 µM

O=C(O)c1ccc(OC/C=C\Cn2c(=O)n(C(c3ccccc3)c3ccccc3)c(=O)c3ccc(Cl)cc32)cc1
IC50 [5]: 30 µM

Cc1ccc2c(=O)n(C(c3ccccc3)c3ccccc3)c(=O)n(C/C=C/COc3ccc(C(=O)O)cc3)c2c1
solubility at 18 h [6]: 40 µg/mL (≈ 75.1 µM)
logD [4]: 3.2
IC50 [5]: 2.8 µM
Papp [7]: 2 ×10⁻⁶ cm/s

O=C(O)C1CC1Cn1c(=O)c2cc(Br)ccc2n(C(c2ccccc2)c2ccccc2)c1=O (stereo unspecified)
IC50 [5]: 120 µM

O=C(O)c1ccc(OC/C=C/Cn2c(=O)c3cc(F)ccc3n(C(c3ccccc3)c3ccccc3)c2=O)cc1
solubility at 18 h [6]: 42 µg/mL (≈ 78.3 µM)
IC50 [5]: 5.6 µM

O=C(O)c1ccc(OC/C=C\Cn2c(=O)n(C(c3ccccc3)c3ccccc3)c(=O)c3cc(Cl)ccc32)cc1
IC50 [5]: 40 µM

O=C(O)c1ccc(OC/C=C/Cn2c(=O)n(C(c3ccccc3)c3ccccc3)c(=O)c3ccc(Cl)cc32)cc1
inhibition at 5 µM (MC9 [1]): -45%
inhibition at 5 µM (MC9 [2]): 99%
inhibition at 5 µM (MC9 [3]): 98%
IC50 (Blood): 11 µM
IC50 [5]: 1 µM

O=C(O)c1ccc(OCCCn2c(=O)n(C(c3ccccc3)c3ccccc3)c(=O)c3ccccc32)cc1
IC50 [5]: 50 µM

O=C(O)CCCOc1ccc(Cn2c(=O)n(C(c3ccccc3)c3ccccc3)c(=O)c3ccccc32)cc1
IC50 [5]: 40 µM

O=C(O)c1ccc(CCCc2c(CCNS(=O)(=O)Cc3ccc(Cl)c(Cl)c3)n(C(c3ccccc3)c3ccccc3)c3ccc(Cl)cc23)cc1 [EFIPLADIB]
IC50 [5]: 0.04 µM
